This is a sample that favours compounds with a hit; in the whole collection about 1.8% have one here.
UHRF1 MBD2 ctr: human UHRF1 methylated DNA binding inhibitors. UHRF1 binding to methylated oligo, TR-FRET. 0.75% of 370,000 active. Q96T88. inhibition, % at 4.4 µM; in the data active = inhibition above about 21%;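 note: UHRF1 SRA domain binding a hemimethylated CpG hairpin DNA probe; 0% = median of test compound wells and 100% = reference inhibitor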
Target sequence (Q96T88 whole entry, looked up, the tested form may be a part): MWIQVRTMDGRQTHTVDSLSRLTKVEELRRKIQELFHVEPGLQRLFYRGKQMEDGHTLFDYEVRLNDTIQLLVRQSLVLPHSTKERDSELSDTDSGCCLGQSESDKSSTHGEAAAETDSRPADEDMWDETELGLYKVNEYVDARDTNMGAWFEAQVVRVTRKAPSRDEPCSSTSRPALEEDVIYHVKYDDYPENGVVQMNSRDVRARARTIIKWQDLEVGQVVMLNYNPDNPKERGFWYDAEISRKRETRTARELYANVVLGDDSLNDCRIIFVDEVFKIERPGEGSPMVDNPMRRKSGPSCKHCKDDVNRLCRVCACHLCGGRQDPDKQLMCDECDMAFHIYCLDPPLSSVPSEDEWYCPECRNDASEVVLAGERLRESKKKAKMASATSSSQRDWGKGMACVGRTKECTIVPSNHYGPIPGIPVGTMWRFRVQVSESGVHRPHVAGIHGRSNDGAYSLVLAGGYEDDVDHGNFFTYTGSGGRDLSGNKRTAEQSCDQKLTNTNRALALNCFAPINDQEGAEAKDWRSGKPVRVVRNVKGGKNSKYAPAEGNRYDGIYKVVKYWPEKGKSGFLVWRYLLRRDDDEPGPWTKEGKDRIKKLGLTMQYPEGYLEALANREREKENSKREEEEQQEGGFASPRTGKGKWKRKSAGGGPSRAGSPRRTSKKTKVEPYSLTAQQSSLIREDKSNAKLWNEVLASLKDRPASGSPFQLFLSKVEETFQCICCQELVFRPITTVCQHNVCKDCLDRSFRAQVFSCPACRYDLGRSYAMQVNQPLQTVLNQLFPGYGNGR
TDP2 absorb: TDP2 (human) inhibition, absorbance primary screen; inhibition, % at 12.8 µM; recombinant TDP2, T5PNP hydrolysis, p-nitrophenol absorbance 415 nm; O95551; AID 720702; 0.34% of 370,000 active;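 active = inhibition above the mean of all tested compounds plus 3 SD, set per campaign, cut at about 25% in these data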;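 note: 0% = DMSO with enzyme and 100% = buffer with substrate but no TDP2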
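Assay system: recombinant human TDP2 / Reagent: T5PNP substrate at 5 mM, a TopII-DNA adduct mimic / Measured by: epi absorbance from released p-nitrophenol / Evaluation: % inhibition relative to enzyme-containing and enzyme-free wells / Control set: enzyme-free and DMSO wells / Replicates: each compound tested once, singlicate / Schedule: enzyme reaction with compound for 2 h at 37 °C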
HCV core dimer: HCV core protein dimerization inhibition; TR-FRET GST/Flag-core106 dimerization, 1536-well; inhibition, % at 5 µM; 0.33% of 300,000 active;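 active = inhibition above the mean of all tested compounds plus 3 SD, set per screening campaign, cut at about 45% in these data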
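Assay system: tagged HCV core106 pair (GST and Flag); medium: KF-containing HEPES buffer, pH 7.45, DTT, CHAPS, BSA; also added: Eu donor and XL665 acceptor anti-tag antibodies; dosing: 5 µM single dose; timing: compound-protein-antibody incubation 4 h at 22.5 °C; signal: TR-FRET 671 and 617 nm emission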
LEDGF integ inh: blocks HIV-1 LEDGF/p75-dependent DNA integration; TR-FRET IN-LEDGF/p75 DNA integration, Eu/Cy5; inhibition, % at 3.7 µM; 0.64% of 370,000 active; AID 743269;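 active = inhibition above the screen-wide mean plus 3 SD, cut at about 13% in these data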;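 note: signal is the Cy5 over europium emission ratio at 671 and 618 nm; 0% = plate median of compound wells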
MBD2 DNA inh: inhibitors of human MBD2 binding to methylated oligonucleotide. Q9UBB5. AID 686964. inhibition, % at 4.4 µM. TR-FRET. 0.31% of 370,000 active; in the data active = inhibition above about 13%
The depositor's hits bear a star; nt = not tested or not shown.

SMILES	UHRF1 MBD2 ctr	TDP2 absorb	HCV core dimer	LEDGF integ inh	MBD2 DNA inh
O=C1NC(=S)SC1=C1CCCC1	21*	2	-2	8	4
Cc1cccc(-n2cnc3c(c2=O)c2nc4ccccc4nc2n3Cc2ccco2)c1	0	2	60*	-1	-4
C=CCN(CC#CC(=C)C)Cc1ccc(OC)cc1OC	1	-3	nt	-2	-3
NC(=O)C[n+]1ccc(/C=N/O)cc1	26*	0	-2	2	6
COC(=O)[C@]12C[C@H](CC(=O)N3CCOCC3)C(=O)N(CCc3ccc(OC)c(OC)c3)C1=C[C@H](C1CCCC1)O[C@@H]2C	-2	1	nt	3	-4
O=C(Nc1nnc(C2CC2)s1)C1Cc2ccccc2CN1S(=O)(=O)c1cccs1 (configuration not stated)	-3	0	67*	3	2
CC12COC3(P(=O)(c4ccccc4)c4ccccc4)CC1CCC23CP(=O)(c1ccccc1)c1ccccc1 (configuration not stated)	22*	-10	8	-2	11
Cc1nccc2oc(=O)c(NC(=O)c3ccc(Cl)cc3)cc12	0	8	2	-5	2
COc1cccc(N2CC(=O)Nc3c(oc4nc(-c5ccccc5)cc(C)c34)C2=O)c1	45*	-20	7	-5	-2
O=C(NC1CCCC1)C(=O)N(Cc1cccnc1)C(C(=O)NCC1CCCO1)c1ccco1 (configuration not stated)	26*	-12	-4	0	7
CCOC(=O)c1ccccc1NC(=O)c1ccc2nccnc2c1	0	-8	54*	5	3
CC(C)C[C@H]1COc2cccc(F)c2S(=O)(=O)N1Cc1cn(CCC2OCCO2)nn1	0	-1	nt	0	1
O=[N+]([O-])c1ccc(-c2c[nH]c(=S)[nH]2)cc1	-4	5	53*	3	-6
COc1nc(N(C)C)nc(N(OC)S(=O)(=O)c2ccccc2Cl)n1	-1	8	0	-1	0
O=C(Nc1ccc2c(c1)OCO2)NC1CCN(S(=O)(=O)c2ccc(F)cc2)CC1	-1	4	nt	-2	4
COc1cc(NCc2ccccc2O)c2ncccc2c1	0	-2	nt	1	-1
O=C(c1cncc(Br)c1)N1CCN(S(=O)(=O)c2ccc3ccccc3c2)CC1	4	9	nt	23*	-1
COc1ccc(CC2CCN(c3ncnc4sccc34)CC2)cc1	-3	1	nt	-3	0
COC(=O)[C@]12C[C@H](CC(=O)NCCc3ccccc3OC)C(=O)N(Cc3ccc(Cl)cc3Cl)C1=C[C@H](COCc1ccccc1)O[C@@H]2C	1	-1	nt	-1	3
O=S(=O)(CC1NCCc2ccccc21)NCCc1ccccc1 (configuration not stated)	1	1	nt	-3	3
Cc1cc(=O)[nH]c2ccccc12	2	-3	6	-1	-2
CCOC(=O)c1sc(NC(=S)NC(=O)CC(C)C)cc1C	2	-6	71*	2	3
CNC(=O)CSc1nnc(-c2cc(C)cc(C)c2)o1	67*	3	-5	0	-7
COCCCN1C(=O)[C@H](CC(=O)N2CCCCC2)[C@]2(C(=O)OC)CCCCC=C12	4	2	nt	4	3
CCn1c(SC(C)C(=O)O)nc2sc3c(c2c1=O)CCC3 (configuration not stated)	28*	1	25	11	10
O=C(O)c1ccc(NS(=O)(=O)c2ccc(Cl)c(C(=O)Nc3ccccc3)c2)cc1	23*	-9	3	4	-3
COCC#Cc1ccc(CC[C@H]2O[C@H]3CC[C@@H](CO)O[C@H]3C[C@H]2n2cc(C3CC3)nn2)cc1	3	-3	nt	5	2
COC(=O)c1ccc2nc(-c3ccccc3)c(Cc3ccsc3)n2c1	22*	-2	nt	0	2

High-throughput results as filed in PubChem BioAssay.
